Source: ChEMBL document CHEMBL4152267, “Structure-based design of novel quinoxaline-2-carboxylic acids and analogues as Pim-1 inhibitors” (Eur J Med Chem, 2018)
Structures can show the parent of a compound that is named as a salt.

Legend:
[1] = molecular target: Serine/threonine-protein kinase pim-1 (Homo sapiens, UniProt P11309); assay: Inhibition of recombinant human Pim1 expressed in bacterial expression system using histone H1 as substrate after 30 mins by ADP-Glo reagent based luminescence assay
Chain of Serine/threonine-protein kinase pim-1 (P11309 whole entry): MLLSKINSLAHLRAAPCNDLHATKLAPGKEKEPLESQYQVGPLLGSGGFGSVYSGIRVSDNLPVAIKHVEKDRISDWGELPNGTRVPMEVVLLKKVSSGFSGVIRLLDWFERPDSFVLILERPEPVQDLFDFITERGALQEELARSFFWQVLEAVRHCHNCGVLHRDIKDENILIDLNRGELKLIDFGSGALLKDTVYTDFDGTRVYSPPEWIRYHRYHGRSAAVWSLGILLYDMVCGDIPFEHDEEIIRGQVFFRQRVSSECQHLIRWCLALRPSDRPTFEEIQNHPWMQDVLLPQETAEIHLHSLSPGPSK
Outline: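 Recombinant human Pim-1 (bacterially expressed) with histone H1 at 0.8 µg/µL, 10 µM ATP, in 40 mM Tris pH 7.5, 20 mM MgCl₂ and 0.1 mg/mL BSA, for 30 min at 30 °C. ADP-Glo reagent stops the reaction (50 min, rt), then detection reagent is added (1 h, rt) and luminescence is read.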

[2] = molecular target: Dual specificity tyrosine-phosphorylation-regulated kinase 1A (Rattus norvegicus, UniProt Q63470)
[3] = molecular target: Dual specificity protein kinase CLK1 (Mus musculus, UniProt P22518)
Chain of Dual specificity protein kinase CLK1 (P22518 whole entry): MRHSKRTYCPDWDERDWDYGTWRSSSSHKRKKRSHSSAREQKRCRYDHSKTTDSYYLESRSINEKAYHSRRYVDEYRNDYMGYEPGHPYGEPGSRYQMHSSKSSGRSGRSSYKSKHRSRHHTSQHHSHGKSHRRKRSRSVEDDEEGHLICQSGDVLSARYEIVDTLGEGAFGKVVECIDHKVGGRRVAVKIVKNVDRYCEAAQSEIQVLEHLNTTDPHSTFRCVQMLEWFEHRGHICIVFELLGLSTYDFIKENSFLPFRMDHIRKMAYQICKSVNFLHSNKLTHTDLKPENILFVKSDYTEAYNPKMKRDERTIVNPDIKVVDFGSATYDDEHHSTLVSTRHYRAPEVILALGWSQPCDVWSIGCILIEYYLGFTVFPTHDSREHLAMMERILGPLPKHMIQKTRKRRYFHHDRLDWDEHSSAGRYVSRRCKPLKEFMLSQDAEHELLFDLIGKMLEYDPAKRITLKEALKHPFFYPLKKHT

[4] = molecular target: CDK9/cyclin T1 (Homo sapiens, UniProt P50750); assay: Inhibition of recombinant human CDK9/CyclinT expressed in baculovirus infected Sf9 insect cells using YSPTSPSYSPTSPSYSPTSPSKKKK as substrate after 30 mins by ADP-Glo reagent based luminescence assay
Chain of CDK9/cyclin T1 (O60563 whole entry, the tested form may be a part): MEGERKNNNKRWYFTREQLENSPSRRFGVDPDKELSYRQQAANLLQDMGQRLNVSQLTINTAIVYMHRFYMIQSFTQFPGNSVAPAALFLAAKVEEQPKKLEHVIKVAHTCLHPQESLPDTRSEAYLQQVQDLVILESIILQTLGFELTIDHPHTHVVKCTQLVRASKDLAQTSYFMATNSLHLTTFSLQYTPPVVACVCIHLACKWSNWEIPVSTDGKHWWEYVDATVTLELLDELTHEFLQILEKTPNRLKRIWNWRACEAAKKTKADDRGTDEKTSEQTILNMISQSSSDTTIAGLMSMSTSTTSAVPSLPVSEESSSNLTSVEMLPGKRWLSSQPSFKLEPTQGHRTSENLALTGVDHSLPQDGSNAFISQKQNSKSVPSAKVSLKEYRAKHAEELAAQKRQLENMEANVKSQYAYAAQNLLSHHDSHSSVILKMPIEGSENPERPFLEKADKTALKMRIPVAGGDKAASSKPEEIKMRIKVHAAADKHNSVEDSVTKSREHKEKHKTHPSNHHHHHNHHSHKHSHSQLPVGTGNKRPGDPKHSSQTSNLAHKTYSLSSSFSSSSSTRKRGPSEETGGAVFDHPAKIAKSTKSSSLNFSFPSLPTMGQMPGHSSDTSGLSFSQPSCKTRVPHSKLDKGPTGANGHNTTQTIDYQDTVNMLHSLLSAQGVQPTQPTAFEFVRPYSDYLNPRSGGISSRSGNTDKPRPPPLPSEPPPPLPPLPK
Chain of CDK9/cyclin T1 (P50750 whole entry, the tested form may be a part): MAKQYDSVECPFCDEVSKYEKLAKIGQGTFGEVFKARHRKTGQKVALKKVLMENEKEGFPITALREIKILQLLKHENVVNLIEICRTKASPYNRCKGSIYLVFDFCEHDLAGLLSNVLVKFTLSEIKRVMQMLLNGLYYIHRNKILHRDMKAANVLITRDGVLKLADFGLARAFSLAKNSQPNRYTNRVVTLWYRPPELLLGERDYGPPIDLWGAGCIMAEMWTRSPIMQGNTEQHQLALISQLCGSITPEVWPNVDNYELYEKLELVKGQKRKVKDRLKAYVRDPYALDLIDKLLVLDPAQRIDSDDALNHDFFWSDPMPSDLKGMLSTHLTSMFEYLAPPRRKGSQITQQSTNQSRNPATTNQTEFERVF

[5] = molecular target: T1, Serine/threonine-protein kinase haspin (Homo sapiens, UniProt Q8TF76); assay: Inhibition of recombinant human haspin kinase domain (470 to 798 residues) expressed in bacterial expression system using histone H3 peptide as substrate after 30 mins by ADP-Glo reagent based luminescence assay
T1 sequence (Q8TF76 whole entry): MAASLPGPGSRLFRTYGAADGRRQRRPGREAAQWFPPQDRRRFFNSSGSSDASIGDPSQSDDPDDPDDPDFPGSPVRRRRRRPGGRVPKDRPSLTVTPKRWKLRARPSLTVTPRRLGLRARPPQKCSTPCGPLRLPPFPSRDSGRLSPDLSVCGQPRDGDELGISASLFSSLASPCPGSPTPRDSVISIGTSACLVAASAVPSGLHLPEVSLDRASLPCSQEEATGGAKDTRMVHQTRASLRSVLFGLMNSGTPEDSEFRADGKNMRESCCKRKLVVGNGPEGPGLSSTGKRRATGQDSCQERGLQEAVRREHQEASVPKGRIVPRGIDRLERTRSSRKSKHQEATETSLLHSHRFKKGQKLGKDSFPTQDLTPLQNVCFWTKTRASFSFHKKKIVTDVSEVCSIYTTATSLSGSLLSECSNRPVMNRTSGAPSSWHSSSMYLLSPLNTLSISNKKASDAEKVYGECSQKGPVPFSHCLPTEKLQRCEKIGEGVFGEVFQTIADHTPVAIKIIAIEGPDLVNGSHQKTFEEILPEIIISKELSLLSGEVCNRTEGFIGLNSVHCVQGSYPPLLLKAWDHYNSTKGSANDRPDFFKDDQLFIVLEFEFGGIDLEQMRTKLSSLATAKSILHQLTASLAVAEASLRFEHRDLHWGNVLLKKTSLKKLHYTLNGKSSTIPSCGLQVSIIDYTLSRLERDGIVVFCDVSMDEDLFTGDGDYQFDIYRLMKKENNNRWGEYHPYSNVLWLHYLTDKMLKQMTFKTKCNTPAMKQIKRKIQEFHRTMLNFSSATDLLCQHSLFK

[6] = molecular target: Glycogen synthase kinase-3 (Sus scrofa, UniProt B2LUN4+I6LNT8)
[7] = tested on: KU812 cell line; assay: Cytotoxicity against human KU812 cells assessed as reduction in cell viability after 48 hrs by MTT assay; assay type: functional, cell-based; details: KU812, 48 h
[8] = molecular target: CDK2/Cyclin A2 (Homo sapiens, UniProt P24941); assay: Inhibition of human CDK2/CyclinA using histone H1 as substrate after 30 mins by ADP-Glo reagent based luminescence assay; assay type: protein-complex assay

Row | Structure (SMILES) | IC50 [1] [µM] | IC50 [2] [µM] | IC50 [3] [µM] | IC50 [4] [µM] | IC50 [5] [µM] | IC50 [6] [µM] | EC50 [7] [µM] | IC50 [8] [µM]
1 | Nc1ccc(Nc2nc3ccccc3nc2C(=O)O)cc1 | > 10 | – | – | – | – | – | – | –
2 | CCOC(=O)c1nc2ccccc2nc1Nc1ccc(C2CCN(C)CC2)cc1 | > 10 | – | – | – | – | – | – | –
3 | NC(=O)c1nc2ccccc2nc1Nc1cccc(N2CCOCC2)c1 | > 10 | – | – | – | – | – | – | –
4 | O=C(O)c1nc2ccccc2nc1Nc1ccc(O)cc1 | 0.29 | 0.098 | > 10 | > 10 | > 10 | > 10 | 41.7 | > 10
5 | CCOC(=O)c1nc2ccccc2nc1Nc1cccc(N2CCOCC2)c1 | > 10 | – | – | – | – | – | – | –
6 | O=C(O)c1nc2ccccc2nc1Nc1ccccc1O | 0.76 | 0.74 | > 10 | > 10 | > 10 | > 10 | 178 | > 10
7 | O=C(O)c1nc2ccccc2nc1Nc1ccc2[nH]ccc2c1 | > 10 | – | – | – | – | – | – | –
8 | CCOC(=O)c1nc2ccccc2nc1Nc1cccc(O)c1 | > 10 | – | – | – | – | – | – | –
9 | CCOC(=O)c1nc2ccccc2nc1Nc1cccc(N)c1 | > 10 | – | – | – | – | – | – | –
10 | CN1CCC(c2ccc(Nc3nc4ccccc4nc3C(=O)O)cc2)CC1 | > 10 | – | – | – | – | – | – | –
11 | CCOC(=O)c1nc2ccccc2nc1Nc1ccc(N)cc1 | > 10 | – | – | – | – | – | – | –
12 | O=C(O)c1nc2ccccc2nc1Nc1cccc(N2CCOCC2)c1 | 1.01 | > 10 | > 10 | > 10 | > 10 | > 10 | 57.3 | > 10
13 | CCOC(=O)c1nc2ccccc2nc1Nc1ccc(O)cc1 | > 10 | – | – | – | – | – | – | –
14 | Nc1cccc(Nc2nc3ccccc3nc2C(=O)[O-])c1.[K+] | 2.8 | 1.67 | > 10 | > 10 | > 10 | > 10 | 63.8 | > 10
15 | CCOC(=O)c1nc2ccccc2nc1Nc1ccc2[nH]ccc2c1 | > 10 | – | – | – | – | – | – | –
16 | CCOC(=O)c1nc2ccccc2nc1Nc1ccccc1O | > 10 | – | – | – | – | – | – | –
17 | O=C(O)c1nc2ccccc2nc1Nc1cccc(O)c1 | – | – | > 10 | > 10 | > 10 | > 10 | 38.9 | > 10
18 | Cc1ccc(NC(=O)c2ccc(CN3CCN(C)CC3)cc2)cc1Nc1nccc(-c2cccnc2)n1 [IMATINIB MESYLATE] | – | – | – | – | – | – | 0.6 | –
